Data on four molecules can be found in ChEMBL document CHEMBL1177719 (J Med Chem, 2010).

In series [1] the target is T1, Nitric oxide synthase, inducible (Mus musculus) (UniProt P29477).
T1 sequence (whole entry): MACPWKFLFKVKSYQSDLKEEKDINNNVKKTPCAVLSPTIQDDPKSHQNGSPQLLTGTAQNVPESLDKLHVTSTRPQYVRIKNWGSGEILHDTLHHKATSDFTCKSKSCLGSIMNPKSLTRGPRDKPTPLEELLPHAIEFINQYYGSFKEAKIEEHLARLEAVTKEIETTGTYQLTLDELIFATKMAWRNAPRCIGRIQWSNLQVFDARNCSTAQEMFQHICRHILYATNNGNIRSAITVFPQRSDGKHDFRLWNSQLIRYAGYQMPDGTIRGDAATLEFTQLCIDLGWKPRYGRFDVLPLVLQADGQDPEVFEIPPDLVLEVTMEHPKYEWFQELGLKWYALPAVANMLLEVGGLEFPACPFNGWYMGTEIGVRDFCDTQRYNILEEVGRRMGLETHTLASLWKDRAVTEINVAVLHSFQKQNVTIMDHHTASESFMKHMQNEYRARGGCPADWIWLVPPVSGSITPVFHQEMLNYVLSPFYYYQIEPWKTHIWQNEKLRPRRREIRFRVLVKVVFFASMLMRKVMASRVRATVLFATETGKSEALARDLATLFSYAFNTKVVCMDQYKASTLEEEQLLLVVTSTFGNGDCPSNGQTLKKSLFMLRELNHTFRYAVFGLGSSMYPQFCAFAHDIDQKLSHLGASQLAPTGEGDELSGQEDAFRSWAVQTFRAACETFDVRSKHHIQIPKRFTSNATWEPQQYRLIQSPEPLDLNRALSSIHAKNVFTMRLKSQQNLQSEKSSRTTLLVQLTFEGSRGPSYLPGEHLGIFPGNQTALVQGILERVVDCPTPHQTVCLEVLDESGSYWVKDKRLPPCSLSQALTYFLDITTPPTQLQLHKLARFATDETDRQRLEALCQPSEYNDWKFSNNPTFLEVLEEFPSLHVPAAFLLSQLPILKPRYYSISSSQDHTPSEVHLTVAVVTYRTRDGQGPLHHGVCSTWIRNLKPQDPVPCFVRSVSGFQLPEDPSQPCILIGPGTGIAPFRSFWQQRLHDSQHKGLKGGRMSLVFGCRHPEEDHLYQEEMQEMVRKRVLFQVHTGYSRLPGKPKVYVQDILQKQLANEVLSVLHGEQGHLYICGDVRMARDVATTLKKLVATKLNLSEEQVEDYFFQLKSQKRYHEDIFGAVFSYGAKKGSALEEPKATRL
Kind of series: Inhibition of iNOS-mediated nitric oxide production in LPS-stimulated mouse RAW 264.7 cells at 34 uM pretreated 30 mins before LPS challenge measured after 20 hrs by Griess reaction method relative to control. The format is cell-based.

In a further series the test system is HEK293. Nature of the series: Cytotoxicity against human HEK293 cells at 34 uM. The format is cell-based. As to conditions: hek293, 34 µM.
The target in another series is T2, Aromatase (Homo sapiens, UniProt P11511).
T2 sequence (P11511 whole entry): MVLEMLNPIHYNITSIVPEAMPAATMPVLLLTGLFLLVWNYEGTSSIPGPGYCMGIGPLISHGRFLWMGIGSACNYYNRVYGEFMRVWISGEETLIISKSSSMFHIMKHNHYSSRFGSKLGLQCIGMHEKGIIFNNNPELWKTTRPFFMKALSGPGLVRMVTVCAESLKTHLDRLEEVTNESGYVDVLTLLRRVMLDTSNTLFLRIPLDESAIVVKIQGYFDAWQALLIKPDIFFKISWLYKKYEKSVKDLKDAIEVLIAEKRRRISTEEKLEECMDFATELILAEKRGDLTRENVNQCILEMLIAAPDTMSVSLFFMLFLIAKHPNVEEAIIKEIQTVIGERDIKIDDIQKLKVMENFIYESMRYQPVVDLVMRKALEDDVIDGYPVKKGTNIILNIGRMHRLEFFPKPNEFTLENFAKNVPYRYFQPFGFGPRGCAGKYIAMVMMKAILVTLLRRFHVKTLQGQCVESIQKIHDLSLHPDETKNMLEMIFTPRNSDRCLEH
Particulars: read-out: INH.

The next series deals with RAW264.7. Kind of series: Inhibition of LPS-induced COX2 expression in mouse RAW264.7 cells at 34 uM treated 15 mins before LPS challenge measured after 18 hrs by Western blotting relative to control. Type of series: functional. The procedure, abridged:
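RAW 264.7 cells pretreated 15 min with compound (34 μM), then LPS 1 μg/mL for 18 h. Lysates (30 μg protein) run on 8% SDS-PAGE and transferred to PVDF. Blocked in 5% milk/TBST, probed for iNOS and COX-2 with HRP secondary, ECL detection, β-actin internal control. Band density relative to LPS-treated control; duplicate experiments.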
A general note: A western blot detects proteins with antibodies after separation by electrophoresis.

In series [2] the target is T3, Prostaglandin G/H synthase 1 (Ovis aries, UniProt P05979).
T3 sequence (P05979 whole entry): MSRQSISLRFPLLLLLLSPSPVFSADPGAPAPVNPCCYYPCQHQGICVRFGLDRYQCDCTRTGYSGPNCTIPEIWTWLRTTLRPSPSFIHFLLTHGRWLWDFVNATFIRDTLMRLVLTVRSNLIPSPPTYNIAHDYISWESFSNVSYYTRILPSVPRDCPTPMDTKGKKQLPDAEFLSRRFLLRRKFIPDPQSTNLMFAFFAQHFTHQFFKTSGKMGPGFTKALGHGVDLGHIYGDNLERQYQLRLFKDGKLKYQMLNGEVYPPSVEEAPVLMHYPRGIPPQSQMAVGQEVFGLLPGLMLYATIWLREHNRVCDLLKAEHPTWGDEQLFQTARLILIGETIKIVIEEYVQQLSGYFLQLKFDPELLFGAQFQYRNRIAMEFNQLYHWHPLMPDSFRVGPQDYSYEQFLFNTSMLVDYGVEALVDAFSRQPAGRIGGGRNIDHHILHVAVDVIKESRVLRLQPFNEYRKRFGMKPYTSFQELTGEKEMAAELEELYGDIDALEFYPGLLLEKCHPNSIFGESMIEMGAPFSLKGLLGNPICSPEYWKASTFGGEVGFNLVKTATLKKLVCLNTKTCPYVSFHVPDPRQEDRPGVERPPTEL
Kind of series: Inhibition of sheep seminal vesicles COX1 assessed as PGE2 production after 10 mins by ELISA. The procedure, abridged:
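Sheep seminal vesicle COX-1; reaction started with arachidonic acid, 10 min at room temperature, stopped with 27.8 μM indomethacin. PGE₂ quantified by competitive ELISA (PGE₂-acetylcholinesterase tracer, Ellman's reagent, 412 nm) against a PGE₂ standard curve. Result as % of solvent control; IC₅₀ from dose-response curves.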
In general terms: In an ELISA, binding on a coated surface is turned into a signal by an enzyme label.

Take `O=S(=O)([O-])Oc1ccc(/C=C/c2cc(OS(=O)(=O)[O-])cc(OS(=O)(=O)[O-])c2)cc1.[K+].[K+].[K+]`: the inhibition in series [1] is 24.8%. Moreover, the Activity entry in the series with HEK293 is given as “Non-toxic”. In addition, on Aromatase, the inhibition at 34 µM was 28.5%. Moreover, the “fold change (FC)” value with RAW264.7 is given as 0.69.
The like results for `O=S(=O)([O-])Oc1cc(/C=C/c2ccc(O)cc2)cc(OS(=O)(=O)[O-])c1.[K+].[K+]` were, in that order, 4.8%, “Non-toxic”, 20.5% and 0.76.
As for `O=S(=O)([O-])Oc1ccc(/C=C/c2cc(O)cc(O)c2)cc1.[K+]`, the inhibition in series [1] was determined as 56.8%. In addition, the Activity entry in the series with HEK293 is “Non-toxic”. The inhibition at 34 µM on Aromatase is 30.4%. The IC50 (as a rule, the concentration that inhibits the measured activity by half) in series [2] was 5.55 µM.
Turning to `O=S(=O)([O-])Oc1cc(O)cc(/C=C/c2ccc(O)cc2)c1.[K+]`, in series [1], the inhibition came to 41%. Further, the Activity result in the series on HEK293 was “Non-toxic”. Also, the inhibition at 34 µM on Aromatase turned out to be 28.2%. In series [2], the 50% inhibitory concentration (IC50) was found to be 3.6 µM.
